Measurements pooled from the literature.
Lines come from different studies, so protocols differ.
Target: Wee1-like protein kinase 2 (WEE2, Homo sapiens, UniProt P0C1S8)

Structure (SMILES)	read-out	technique	tested at	remaining binding
O=C1CCc2cc(Nc3cc(OC4CCOCC4)c([N+](=O)[O-])cc3Cl)ccc2N1	cell-free assay	competition with immobilised ligand	1 µM	96%
O=C(Nc1c[nH]nc1C(=O)NC1CCNCC1)c1cc(F)cc(F)c1	binding	competition with immobilised ligand	1 µM	100%
COc1ncc2cc3ccccc3nc2c1C#N	cell-free assay	competition with immobilised ligand	5 µM	100%
O=C(c1ccc(Nc2ncc(Cl)c(-c3ccc(Cl)s3)n2)cc1)N1CCC(N2CCCC2)CC1	binding	competition with immobilised ligand	1 µM	8.4%
NS(=O)(=O)c1cc(NC(=O)Cc2ccccc2)ccc1Oc1cccc(Cl)c1	cell-free assay	competition with immobilised ligand	1 µM	78%
C[C@@H]1CCN(c2nccc(-c3cnn4ncccc34)n2)C1	binding	–	1 µM	87%
CNC(=O)[C@@H]1CC[C@@H](n2c(-c3ccc4cnccc4c3)nc3ccc(C(=O)NCc4cccc(C(N)=O)c4)cc32)C1	binding	competition with immobilised ligand	1 µM	100%
CCc1ccccc1C(=O)Nc1n[nH]c2c(C)c(F)c(C3C(C#N)=C(C)N(C)C(C)=C3C#N)cc12	cell-free assay	competition with immobilised ligand	1 µM	82%
O=C(c1ccc(Nc2nccc(-c3cc4ccccc4s3)n2)cc1)N1CCC(N2CCCC2)CC1	binding	competition with immobilised ligand	1 µM	65%
C=CC(=O)N1CCC(C(=O)NCC(=O)N2CCN(c3nc(-c4cnc(N)nc4C(F)F)nc(N4CCOCC4)n3)CC2)CC1	binding	competition with immobilised ligand	1 µM	100%
CN(C)c1nccc(-c2cnn3ncccc23)n1	binding	–	1 µM	100%
Nc1ncc2c(n1)-c1c([nH]c3ccc(C#CC4CC4)cc13)CCCC2	binding	competition with immobilised ligand	1 µM	98%
CNC(=O)c1ccc(Nc2ncc(C(F)(F)F)c(NCc3nccnc3N(C)S(C)(=O)=O)n2)cc1	cell-free assay	competition with immobilised ligand	0.1 µM	97%
CC1CCCN1c1nccc(-c2cnn3ncccc23)n1 (stereo not drawn)	binding	–	1 µM	100%
FC(F)(F)c1ccc2c(c1)nc(-c1cccnc1)n2C1CC1	cell-free assay	competition with immobilised ligand	1 µM	100%
CN(C)c1ncc(F)c(-c2cnn3ncccc23)n1	binding	–	1 µM	98%
Cn1cc(Cl)c2c(Oc3c(F)cc(Nc4cc(Cl)nc(N)n4)cc3F)ccnc21	cell-free assay	competition with immobilised ligand	0.1 µM	93%
CN(c1nccc(-c2cnn3ncccc23)n1)C1CC1	binding	–	1 µM	100%
FC(F)(F)Oc1cccc(-c2cnc3ccc(-c4ccncc4)nn23)c1	binding	competition with immobilised ligand	5 µM	86%
O=C(c1ccc(Nc2ncc(Cl)c(-c3cc4ccccc4s3)n2)cc1)N1CCC(N2CCCC2)CC1	binding	competition with immobilised ligand	1 µM	27%
N[C@H]1CCN(c2nccc(-c3cnn4ncccc34)n2)C1	binding	–	1 µM	100%
